Shown is part of a subset that was picked to be rich in hits.
XBP1 UPR activ = adaptive UPR (XBP1) activation | AID 463104 | activation, % at 20 µM | 330,000 compounds, 0.33% hits | CHO-XBP1 luciferase reporter, IRE1-XBP1 UPR activation, luminescence; percent of tunicamycin response, DMSO as zero;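 active means versus positive control, 20 µM dose yields 30% or more activation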;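 further: 100% = tunicamycin at 10 µg/mL and 0% = DMSO only wells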
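Assay system: CHO-XBP1 luciferase reporter cells; Schedule: 6 h treatment, 37 °C; Detection: glow luminescence from Steady-Glo reagent; Benchmarks: high control tunicamycin 10 µg/mL final, low control DMSO vehicle only.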
CHOP inh = inhibitors of CHOP induction in ER stress response; CHO-K1 CHOP-promoter luciferase, tunicamycin-induced, 15-18 h; inhibition, % at 10 µM; 220,000 compounds, 3.8% hits; AID 2732;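 active means compounds that reduced the stress-induced luciferase reporter signal by more than about 70% of percent inhibition, limit read from the data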;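 further: 0% = tunicamycin plus vehicle and 100% = wells without tunicamycin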
697 NFkB inh = lowers PMA/ionomycin-induced NF-kB signal in 697 B cells; 697 B-cell NF-kB luciferase reporter, 16 h; inhibition, % at 4 µM; 330,000 compounds, 0.33% hits; AID 435022; in the data active means inhibition above about 35%
Jurkat NFkB inh = inhibitors of the PMA/ionomycin-induced NF-kB reporter in Jurkat cells | PMA/ionomycin-induced NF-kB luciferase reporter, luminescence | inhibition, % at 4 µM | 330,000 compounds, 0.53% hits | AID 435003; in the data active means inhibition above about 50%
CHOP UPR activ = activators of apoptotic arm of unfolded protein response (CHOP); CHO-CHOP luciferase reporter, UPR activation, luminescence; percent of tunicamycin response over DMSO baseline; activation, % at 10 µM; 330,000 compounds, 0.34% hits; AID 449763;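 active means at 10 µM dose, activation of 40% or more, normalized to positive control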;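 further: 100% = tunicamycin at 10 µg/mL and 0% = DMSO alone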
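Material: CHO-CHOP cells, stable luciferase reporter of PERK-eIF2a-CHOP signalling; quantity: 500 reporter cells seeded per well; buffer or medium: F12 medium containing 10% fetal bovine serum; compound: one dose, 10 µM in 0.5% DMSO; incubation: 6 h compound treatment, 37 °C; measured by: Steady-Glo luciferase luminescence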
Starred values were filed as active, the others as inactive.

For Cc1c(Cl)cccc1NC(=O)CSc1nc2ncc(Cl)cc2[nH]1 the results were XBP1 UPR activ -1, 697 NFkB inh 11, Jurkat NFkB inh 5 and CHOP UPR activ 1.
CCc1c(C(=O)Nc2ccncc2)csc1C was read as XBP1 UPR activ -1, CHOP inh 71*, 697 NFkB inh -21, Jurkat NFkB inh 8 and CHOP UPR activ -2.
Screening CNC(=S)NNc1nc(C)cc(C)n1 returned XBP1 UPR activ -1, CHOP inh -6, 697 NFkB inh 9, Jurkat NFkB inh -12 and CHOP UPR activ -1.
Cc1ccc(C(=O)Nc2nc(C(C)(C)C)cs2)s1 was read as XBP1 UPR activ 12, CHOP inh 77*, 697 NFkB inh -135, Jurkat NFkB inh -103 and CHOP UPR activ 3.
Screening COC(=O)c1oc2ccc(Br)cc2c1NC(=O)CCCN1C(=O)c2ccccc2C1=O returned XBP1 UPR activ -2, CHOP inh 95*, 697 NFkB inh 2, Jurkat NFkB inh 13 and CHOP UPR activ 1.
For CC(C)C(=O)Nc1cccc(-c2nc3ccccc3o2)c1 the results were XBP1 UPR activ 6, CHOP inh 18, 697 NFkB inh -16, Jurkat NFkB inh -9 and CHOP UPR activ 2.
`COc1ccc(-c2cn[nH]c2-c2ccc(OCc3ccc([N+](=O)[O-])cc3)cc2O)cc1` gave XBP1 UPR activ -3, CHOP inh 91*, 697 NFkB inh -7, Jurkat NFkB inh 18 and CHOP UPR activ -2.
Screening COc1cccc(CNC(=O)c2cc3c(C)nc4ccccc4c3o2)c1 returned XBP1 UPR activ -3, CHOP inh 48, 697 NFkB inh -15, Jurkat NFkB inh 7 and CHOP UPR activ -1.
CCc1ccc(S(=O)(=O)ON2C(=O)c3ccccc3C2=O)cc1 was read as XBP1 UPR activ -5, CHOP inh 95*, 697 NFkB inh -10, Jurkat NFkB inh 6 and CHOP UPR activ 1.
For CCOC(=O)c1nn(-c2ccc(OC)cc2)c(=O)c2c(N)scc12 the results were XBP1 UPR activ 0, CHOP inh 19, 697 NFkB inh -3, Jurkat NFkB inh -13 and CHOP UPR activ -2.
For COc1ccc(-c2nc(CSCC(=O)NCc3ccc4c(c3)OCO4)c(C)o2)cc1 the results were XBP1 UPR activ 2, CHOP inh 80*, 697 NFkB inh 15, Jurkat NFkB inh 8 and CHOP UPR activ -4.
`COCCn1c(=O)[nH]c(=O)c2c1nc(-c1ccc(-c3ccc(Cl)cc3[N+](=O)[O-])o1)n2Cc1ccccc1` gave XBP1 UPR activ -1, CHOP inh 41, 697 NFkB inh 21, Jurkat NFkB inh 4 and CHOP UPR activ 22.
CCOC(=O)c1ccccc1N/C=C/C(=O)c1cccs1 was read as XBP1 UPR activ 4, CHOP inh 54, 697 NFkB inh -1, Jurkat NFkB inh -7 and CHOP UPR activ 3.
For CC(=O)c1ccc(N2CCN(C(=O)C3CCCN(S(=O)(=O)c4c(C)[nH]c(=O)[nH]c4=O)C3)CC2)cc1 (centres undefined) the results were XBP1 UPR activ -2, CHOP inh 6, 697 NFkB inh 6, Jurkat NFkB inh -2 and CHOP UPR activ -1.
`Cc1ccc(C)n1-n1c(C)nc2sc3c(c2c1=O)CCCCC3` gave XBP1 UPR activ -5, CHOP inh 79*, 697 NFkB inh 18, Jurkat NFkB inh 8 and CHOP UPR activ -1.
Screening COc1ccc(-c2nc(CN3CCN(C(=O)c4ccco4)CC3)c(C)o2)c(F)c1 returned XBP1 UPR activ 0, 697 NFkB inh 9, Jurkat NFkB inh 0 and CHOP UPR activ -1.
Screening CC(C)CCN(C(=O)C1CSC2(C)CCC(=O)N12)c1c(N)n(Cc2ccccc2)c(=O)[nH]c1=O (centres undefined) returned XBP1 UPR activ 1, 697 NFkB inh -1, Jurkat NFkB inh 10 and CHOP UPR activ 0.
`CCOc1ccc(N/C=C/C(=O)c2ccc(OC)cc2)c([N+](=O)[O-])c1` gave XBP1 UPR activ 5, CHOP inh -9, 697 NFkB inh -80, Jurkat NFkB inh -69 and CHOP UPR activ 4.
For CC[C@]12c3[nH]c4cc(CCC(=O)N(C)C)ccc4c3CCN1C(=O)[C@@H](CC(=O)NC(C)(C)C)C[C@@H]2C(=O)N1CCN(C(=O)C2CC2)CC1 the results were XBP1 UPR activ -2, 697 NFkB inh 9 and CHOP UPR activ 2.
CSc1nnc2n(-c3ccc(C)cc3)c(=O)c3c4c(sc3n12)COC(C(C)C)C4 (centres undefined) was read as XBP1 UPR activ 6, CHOP inh 81*, 697 NFkB inh 4, Jurkat NFkB inh 20 and CHOP UPR activ 3.
`Clc1ccc(Cn2cnc3ccccc32)cc1` gave XBP1 UPR activ -1, CHOP inh 13, 697 NFkB inh -15, Jurkat NFkB inh 9 and CHOP UPR activ 0.
CCOC(=O)c1c(NC(=O)CN2C(=O)CN(C)C2=O)sc(C)c1C was read as XBP1 UPR activ 0, CHOP inh 1, 697 NFkB inh -9, Jurkat NFkB inh 7 and CHOP UPR activ -1.
Cc1ccsc1-c1nc(CSCC(=O)NCc2ccc3c(c2)OCO3)c(C)o1 was read as XBP1 UPR activ 0, CHOP inh 81*, 697 NFkB inh -3, Jurkat NFkB inh -11 and CHOP UPR activ 1.
`C#C[C@]1(O)CC[C@H]2[C@@H]3CCc4cc(OC)ccc4[C@H]3CC[C@@]21C` gave XBP1 UPR activ 0, CHOP inh 70*, 697 NFkB inh -29, Jurkat NFkB inh -36 and CHOP UPR activ 8.
Screening Cc1cc(C(C)(C)C)oc1C(=O)N(CC(=O)NC1CCCC1)c1cccc(C(F)(F)F)c1 returned XBP1 UPR activ 0, CHOP inh 83*, 697 NFkB inh -13, Jurkat NFkB inh 12 and CHOP UPR activ -1.
COc1ccc(C(C[N+](=O)[O-])c2c(-c3ccccc3)cc3ccccn23)cc1OC (centres undefined) was read as XBP1 UPR activ 3, CHOP inh 81*, 697 NFkB inh 13, Jurkat NFkB inh 3 and CHOP UPR activ 9.
Screening Cc1ccc2nc(SCC(=O)Nc3ccc(C(N)=O)cc3)[nH]c2c1 returned XBP1 UPR activ -1, CHOP inh 24, 697 NFkB inh -5, Jurkat NFkB inh 11 and CHOP UPR activ 0.
`C=CCOc1ccc(C(c2c(C)n(C)n(-c3ccccc3)c2=O)c2c(C)n(C)n(-c3ccccc3)c2=O)cc1` gave XBP1 UPR activ -5, 697 NFkB inh -7, Jurkat NFkB inh 4 and CHOP UPR activ 0.
`CCOC(=O)C1(Cc2ccc(Cl)cc2)CCN(Cc2cnc(N)nc2)CC1` gave XBP1 UPR activ -2, CHOP inh 16, 697 NFkB inh -10, Jurkat NFkB inh -7 and CHOP UPR activ -1.
For CCc1ccc2c(c1)C1(NN=C(c3ccc(C)cc3)S1)C(=O)N2 (centres undefined) the results were XBP1 UPR activ 1, CHOP inh 88*, 697 NFkB inh -17, Jurkat NFkB inh -6 and CHOP UPR activ 2.
Screening Cc1ccccc1N1CCN(C2CCCN(C(=O)c3cc[n+]([O-])cc3)C2)CC1 (centres undefined) returned XBP1 UPR activ 0, 697 NFkB inh -10, Jurkat NFkB inh 8 and CHOP UPR activ 2.
Screening Cc1cc(C)nc(NS(=O)(=O)c2ccc(N/C=C/C(=O)c3ccc(Cl)c(Cl)c3)cc2)n1 returned XBP1 UPR activ -2, CHOP inh 80*, 697 NFkB inh -11, Jurkat NFkB inh 2 and CHOP UPR activ 0.

High-throughput results deposited in PubChem by several laboratories.
